Laboratory results taken from publication PMC5621377 (Clinical cancer research : an official journal of the …, 2016).

System: patients with Rb+ advanced solid tumors or lymphomas
Experiment: Safety assessments, adverse events
Assay type: in vivo, human
Procedure, shortened: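 Oral test compound given daily 3-weeks-on/1-week-off in 28-day cycles, with doses escalated by a Bayesian logistic regression model with overdose control. Safety assessments, including ECGs, were done at baseline and at regular intervals. AEs were graded by CTCAE v4.0 and classed as suspected related to treatment. All patients dosed at least once were included; summaries were descriptive per dose level.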

[1] = 400 mg 3-weeks-on/1-week-off, n = 5
[2] = 600 mg 3-weeks-on/1-week-off, n = 67
[3] = 600 mg continuous dosing, n = 7
[4] = 750 mg 3-weeks-on/1-week-off, n = 14
[5] = 900 mg 3-weeks-on/1-week-off, n = 13
[6] = 1,200 mg 3-weeks-on/1-week-off, n = 3
[7] = RDE 600 mg/day 3-weeks-on/1-week-off
[8] = of 67 patients treated at the RDE

## CN(C)C(=O)c1cc2cnc(Nc3ccc(N4CCNCC4)cn3)nc2n1C1CCCC1 [ribociclib]
[1]
  Nausea, Grade All, AE suspected related to study treatment: 1 (20) n (%)
  Neutropenia, Grade 3/4, AE suspected related to study treatment: 1 (20) n (%)
  Neutropenia, Grade All, AE suspected related to study treatment: 2 (40) n (%)
  Thrombocytopenia, Grade 3/4, AE suspected related to study treatment: 0 n (%)
  Thrombocytopenia, Grade All, AE suspected related to study treatment: 1 (20) n (%)
  Vomiting, Grade 3/4, AE suspected related to study treatment: 0 n (%)
  Vomiting, Grade All, AE suspected related to study treatment: 2 (40) n (%)
[2]
  Anemia, Grade 3/4, AE suspected related to study treatment: 2 (3) n (%)
  Anemia, Grade All, AE suspected related to study treatment: 19 (28) n (%)
  Appetite decreased, Grade 3/4, AE suspected related to study treatment: 0 n (%)
  Appetite decreased, Grade All, AE suspected related to study treatment: 5 (7) n (%)
  Blood creatinine increased, Grade 3/4, AE suspected related to study treatment: 0 n (%)
  Blood creatinine increased, Grade All, AE suspected related to study treatment: 4 (6) n (%)
  Diarrhea, Grade 3/4, AE suspected related to study treatment: 2 (3) n (%)
  Diarrhea, Grade All, AE suspected related to study treatment: 18 (27) n (%)
  Fatigue, Grade 3/4, AE suspected related to study treatment: 2 (3) n (%)
  Fatigue, Grade All, AE suspected related to study treatment: 22 (33) n (%)
  Leukopenia, Grade 3/4, AE suspected related to study treatment: 13 (19) n (%)
  Leukopenia, Grade All, AE suspected related to study treatment: 31 (46) n (%)
  Lymphopenia, Grade 3/4, AE suspected related to study treatment: 12 (18) n (%)
  Lymphopenia, Grade All, AE suspected related to study treatment: 15 (22) n (%)
  Nausea, Grade 3/4, AE suspected related to study treatment: 1 (1) n (%)
  Nausea, Grade All, AE suspected related to study treatment: 30 (45) n (%)
  Neutropenia, Grade 3/4, AE suspected related to study treatment: 19 (28) n (%)
  Neutropenia, Grade All, AE suspected related to study treatment: 31 (46) n (%)
  Thrombocytopenia, Grade 3/4, AE suspected related to study treatment: 6 (9) n (%)
  Thrombocytopenia, Grade All, AE suspected related to study treatment: 23 (34) n (%)
  Vomiting, Grade 3/4, AE suspected related to study treatment: 0 n (%)
  Vomiting, Grade All, AE suspected related to study treatment: 17 (25) n (%)
[3]
  Anemia, Grade 3/4, AE suspected related to study treatment: 0 n (%)
  Anemia, Grade All, AE suspected related to study treatment: 2 (29) n (%)
  Appetite decreased, Grade 3/4, AE suspected related to study treatment: 0 n (%)
  Appetite decreased, Grade All, AE suspected related to study treatment: 0 n (%)
  Blood creatinine increased, Grade 3/4, AE suspected related to study treatment: 0 n (%)
  Blood creatinine increased, Grade All, AE suspected related to study treatment: 1 (14) n (%)
  Diarrhea, Grade 3/4, AE suspected related to study treatment: 0 n (%)
  Diarrhea, Grade All, AE suspected related to study treatment: 0 n (%)
  Fatigue, Grade 3/4, AE suspected related to study treatment: 1 (14) n (%)
  Fatigue, Grade All, AE suspected related to study treatment: 5 (71) n (%)
  Leukopenia, Grade 3/4, AE suspected related to study treatment: 5 (71) n (%)
  Leukopenia, Grade All, AE suspected related to study treatment: 6 (86) n (%)
  Lymphopenia, Grade 3/4, AE suspected related to study treatment: 2 (29) n (%)
  Lymphopenia, Grade All, AE suspected related to study treatment: 3 (43) n (%)
  Nausea, Grade 3/4, AE suspected related to study treatment: 0 n (%)
  Nausea, Grade All, AE suspected related to study treatment: 3 (43) n (%)
  Neutropenia, Grade 3/4, AE suspected related to study treatment: 5 (71) n (%)
  Neutropenia, Grade All, AE suspected related to study treatment: 6 (86) n (%)
  Thrombocytopenia, Grade 3/4, AE suspected related to study treatment: 0 n (%)
  Thrombocytopenia, Grade All, AE suspected related to study treatment: 2 (29) n (%)
  Vomiting, Grade 3/4, AE suspected related to study treatment: 0 n (%)
  Vomiting, Grade All, AE suspected related to study treatment: 2 (29) n (%)
600 mg/day (RDE)
  patients with asymptomatic QTcF prolongation: 9%
[4]
  Anemia, Grade 3/4, AE suspected related to study treatment: 1 (7) n (%)
  Anemia, Grade All, AE suspected related to study treatment: 3 (21) n (%)
  Appetite decreased, Grade 3/4, AE suspected related to study treatment: 0 n (%)
  Appetite decreased, Grade All, AE suspected related to study treatment: 3 (21) n (%)
  Blood creatinine increased, Grade 3/4, AE suspected related to study treatment: 0 n (%)
  Blood creatinine increased, Grade All, AE suspected related to study treatment: 3 (21) n (%)
  Diarrhea, Grade 3/4, AE suspected related to study treatment: 0 n (%)
  Diarrhea, Grade All, AE suspected related to study treatment: 4 (29) n (%)
  Fatigue, Grade 3/4, AE suspected related to study treatment: 0 n (%)
  Fatigue, Grade All, AE suspected related to study treatment: 5 (36) n (%)
  Leukopenia, Grade 3/4, AE suspected related to study treatment: 0 n (%)
  Leukopenia, Grade All, AE suspected related to study treatment: 6 (43) n (%)
  Lymphopenia, Grade 3/4, AE suspected related to study treatment: 1 (7) n (%)
  Lymphopenia, Grade All, AE suspected related to study treatment: 6 (43) n (%)
  Nausea, Grade 3/4, AE suspected related to study treatment: 1 (7) n (%)
  Nausea, Grade All, AE suspected related to study treatment: 8 (57) n (%)
  Neutropenia, Grade 3/4, AE suspected related to study treatment: 5 (36) n (%)
  Neutropenia, Grade All, AE suspected related to study treatment: 8 (57) n (%)
  Thrombocytopenia, Grade 3/4, AE suspected related to study treatment: 3 (21) n (%)
  Thrombocytopenia, Grade All, AE suspected related to study treatment: 5 (36) n (%)
  Vomiting, Grade 3/4, AE suspected related to study treatment: 0 n (%)
  Vomiting, Grade All, AE suspected related to study treatment: 4 (29) n (%)
[5]
  Anemia, Grade 3/4, AE suspected related to study treatment: 0 n (%)
  Anemia, Grade All, AE suspected related to study treatment: 3 (23) n (%)
  Appetite decreased, Grade 3/4, AE suspected related to study treatment: 0 n (%)
  Appetite decreased, Grade All, AE suspected related to study treatment: 1 (8) n (%)
  Blood creatinine increased, Grade 3/4, AE suspected related to study treatment: 0 n (%)
  Blood creatinine increased, Grade All, AE suspected related to study treatment: 2 (15) n (%)
  Diarrhea, Grade 3/4, AE suspected related to study treatment: 0 n (%)
  Diarrhea, Grade All, AE suspected related to study treatment: 5 (39) n (%)
  Fatigue, Grade 3/4, AE suspected related to study treatment: 0 n (%)
  Fatigue, Grade All, AE suspected related to study treatment: 10 (77) n (%)
  Leukopenia, Grade 3/4, AE suspected related to study treatment: 4 (31) n (%)
  Leukopenia, Grade All, AE suspected related to study treatment: 9 (69) n (%)
  Lymphopenia, Grade 3/4, AE suspected related to study treatment: 4 (31) n (%)
  Lymphopenia, Grade All, AE suspected related to study treatment: 4 (31) n (%)
  Nausea, Grade 3/4, AE suspected related to study treatment: 0 n (%)
  Nausea, Grade All, AE suspected related to study treatment: 6 (46) n (%)
  Neutropenia, Grade 3/4, AE suspected related to study treatment: 5 (39) n (%)
  Neutropenia, Grade All, AE suspected related to study treatment: 9 (69) n (%)
  Thrombocytopenia, Grade 3/4, AE suspected related to study treatment: 0 n (%)
  Thrombocytopenia, Grade All, AE suspected related to study treatment: 6 (46) n (%)
  Vomiting, Grade 3/4, AE suspected related to study treatment: 0 n (%)
  Vomiting, Grade All, AE suspected related to study treatment: 3 (23) n (%)
[6]
  Anemia, Grade 3/4, AE suspected related to study treatment: 1 (33) n (%)
  Anemia, Grade All, AE suspected related to study treatment: 3 (100) n (%)
  Appetite decreased, Grade 3/4, AE suspected related to study treatment: 0 n (%)
  Appetite decreased, Grade All, AE suspected related to study treatment: 0 n (%)
  Blood creatinine increased, Grade 3/4, AE suspected related to study treatment: 0 n (%)
  Blood creatinine increased, Grade All, AE suspected related to study treatment: 0 n (%)
  Diarrhea, Grade 3/4, AE suspected related to study treatment: 0 n (%)
  Diarrhea, Grade All, AE suspected related to study treatment: 2 (67) n (%)
  Fatigue, Grade 3/4, AE suspected related to study treatment: 0 n (%)
  Fatigue, Grade All, AE suspected related to study treatment: 3 (100) n (%)
  Leukopenia, Grade 3/4, AE suspected related to study treatment: 0 n (%)
  Leukopenia, Grade All, AE suspected related to study treatment: 0 n (%)
  Lymphopenia, Grade 3/4, AE suspected related to study treatment: 0 n (%)
  Lymphopenia, Grade All, AE suspected related to study treatment: 0 n (%)
  Nausea, Grade 3/4, AE suspected related to study treatment: 0 n (%)
  Nausea, Grade All, AE suspected related to study treatment: 3 (100) n (%)
  Neutropenia, Grade 3/4, AE suspected related to study treatment: 1 (33) n (%)
  Neutropenia, Grade All, AE suspected related to study treatment: 2 (67) n (%)
  Thrombocytopenia, Grade 3/4, AE suspected related to study treatment: 1 (33) n (%)
  Thrombocytopenia, Grade All, AE suspected related to study treatment: 2 (67) n (%)
  Vomiting, Grade 3/4, AE suspected related to study treatment: 0 n (%)
  Vomiting, Grade All, AE suspected related to study treatment: 3 (100) n (%)
All doses, N = 132
  Anemia, Grade 3/4, AE suspected related to study treatment: 4 (3) n (%)
  Anemia, Grade All, AE suspected related to study treatment: 34 (26) n (%)
  Appetite decreased, Grade 3/4, AE suspected related to study treatment: 0 n (%)
  Appetite decreased, Grade All, AE suspected related to study treatment: 13 (10) n (%)
  Blood creatinine increased, Grade 3/4, AE suspected related to study treatment: 0 n (%)
  Blood creatinine increased, Grade All, AE suspected related to study treatment: 14 (11) n (%)
  Diarrhea, Grade 3/4, AE suspected related to study treatment: 2 (2) n (%)
  Diarrhea, Grade All, AE suspected related to study treatment: 31 (23) n (%)
  Fatigue, Grade 3/4, AE suspected related to study treatment: 3 (2) n (%)
  Fatigue, Grade All, AE suspected related to study treatment: 59 (45) n (%)
  Leukopenia, Grade 3/4, AE suspected related to study treatment: 22 (17) n (%)
  Leukopenia, Grade All, AE suspected related to study treatment: 57 (43) n (%)
  Lymphopenia, Grade 3/4, AE suspected related to study treatment: 21 (16) n (%)
  Lymphopenia, Grade All, AE suspected related to study treatment: 32 (24) n (%)
  Nausea, Grade 3/4, AE suspected related to study treatment: 2 (2) n (%)
  Nausea, Grade All, AE suspected related to study treatment: 56 (42) n (%)
  Neutropenia, Grade 3/4, AE suspected related to study treatment: 36 (27) n (%)
  Neutropenia, Grade All, AE suspected related to study treatment: 60 (46) n (%)
  Thrombocytopenia, Grade 3/4, AE suspected related to study treatment: 10 (8) n (%)
  Thrombocytopenia, Grade All, AE suspected related to study treatment: 40 (30) n (%)
  Vomiting, Grade 3/4, AE suspected related to study treatment: 0 n (%)
  Vomiting, Grade All, AE suspected related to study treatment: 34 (26) n (%)
[7]
  grade 3/4 neutropenia: 28%
  grade 3/4 thrombocytopenia: 9%
All 132 patients
  treatment-related fatigue, grade 3/4: 2%
  treatment-related nausea, grade 3/4: 2%
  treatment-related neutropenia, all-grade: 46%
All patients
  clinically significant arrhythmias: No clinically significant arrhythmias were observed
[8]
  patients requiring dose reduction to 400 mg/day: 16
  patients with dose interruption without reduction: 13
